{"source": "paper PMC2937276", "about": "(Molecular cancer therapeutics, 2010)", "key": {"[1]": {"tested_on": "GBM culture 2227", "experiment": "XTT cell proliferation assay", "assay_type": "cell-based, Mouse", "settings": "mouse GBM culture 2227; 36 hours; mean of three experiments ± SD", "in_short": "(§1)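 Primary human or mouse GBM cultures (DMEM, 10% FBS) were seeded at 5000 cells per 96-well well. Cells were cultured with test compound or vehicle for 36 h. Proliferation was read by XTT assay in quadruplicate. IC50 came from nonlinear-regression curve fitting.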"}, "[2]": {"settings": "in vivo"}, "[3]": {"tested_on": "GBM culture GBM43", "experiment": "XTT cell proliferation assay", "assay_type": "cell-based, Human", "settings": "human GBM culture GBM43; 36 hours; mean of three experiments ± SD", "in_short": "as §1"}, "[4]": {"tested_on": "GBM culture GBM6", "experiment": "XTT cell proliferation assay", "assay_type": "cell-based, Human", "settings": "human GBM culture GBM6; 36 hours; mean of three experiments ± SD", "in_short": "as §1"}, "[5]": {"tested_on": "GBM culture 46", "experiment": "XTT cell proliferation assay", "assay_type": "cell-based, Mouse", "settings": "mouse GBM culture 46; 36 hours; mean of three experiments ± SD", "in_short": "as §1"}, "[6]": {"tested_on": "GBM culture GBM15", "experiment": "XTT cell proliferation assay", "assay_type": "cell-based, Human", "settings": "human GBM culture GBM15; 36 hours; mean of three experiments ± SD", "in_short": "as §1"}, "[7]": {"tested_on": "GBM culture GBM-2", "experiment": "XTT cell proliferation assay", "assay_type": "cell-based, Mouse", "settings": "mouse GBM culture GBM-2; 36 hours; mean of three experiments ± SD", "in_short": "as §1"}, "[8]": {"tested_on": "GBM culture 2000", "experiment": "XTT cell proliferation assay", "assay_type": "cell-based, Mouse", "settings": "mouse GBM culture 2000; 36 hours; mean of three experiments ± SD", "in_short": "as §1"}, "[9]": {"settings": "in clinical evaluation for various cancers; cited from earlier work"}, "[10]": {"tested_on": "GBM culture 2415", "experiment": "XTT cell proliferation assay", "assay_type": "cell-based, Mouse", "settings": "mouse GBM culture 2415; 36 hours; mean of three experiments ± SD", "in_short": "as §1"}, "[11]": {"tested_on": "GBM culture GBM-1", "experiment": "XTT cell proliferation assay", "assay_type": "cell-based, Mouse", "settings": "mouse GBM culture GBM-1; 36 hours; mean of three experiments ± SD", "in_short": "as §1"}, "[12]": {"tested_on": "GBM culture 69", "experiment": "XTT cell proliferation assay", "assay_type": "cell-based, Mouse", "settings": "mouse GBM culture 69; 36 hours; mean of three experiments ± SD", "in_short": "as §1"}, "[13]": {"tested_on": "GBM culture GBM12", "experiment": "XTT cell proliferation assay", "assay_type": "cell-based, Human", "settings": "human GBM culture GBM12; 36 hours; mean of three experiments ± SD", "in_short": "as §1"}, "[14]": {"tested_on": "GBM culture 2231", "experiment": "XTT cell proliferation assay", "assay_type": "cell-based, Mouse", "settings": "mouse GBM culture 2231; 36 hours; mean of three experiments ± SD", "in_short": "as §1"}, "[15]": {"tested_on": "GBM culture GBM59", "experiment": "XTT cell proliferation assay", "assay_type": "cell-based, Human", "settings": "human GBM culture GBM59; 36 hours; mean of three experiments ± SD", "in_short": "as §1"}, "[16]": {"tested_on": "GBM culture 42", "experiment": "XTT cell proliferation assay", "assay_type": "cell-based, Mouse", "settings": "mouse GBM culture 42; 36 hours; mean of three experiments ± SD", "in_short": "as §1"}, "[17]": {"tested_on": "GBM culture GBM22", "experiment": "XTT cell proliferation assay", "assay_type": "cell-based, Human", "settings": "human GBM culture GBM22; 36 hours; mean of three experiments ± SD", "in_short": "as §1"}, "[18]": {"tested_on": "GBM culture 102", "experiment": "XTT cell proliferation assay", "assay_type": "cell-based, Mouse", "settings": "mouse GBM culture 102; 36 hours; mean of three experiments ± SD", "in_short": "as §1"}, "[19]": {"tested_on": "GBM culture 103", "experiment": "XTT cell proliferation assay", "assay_type": "cell-based, Mouse", "settings": "mouse GBM culture 103; 36 hours; mean of three experiments ± SD", "in_short": "as §1"}, "[20]": {"tested_on": "GBM culture 41", "experiment": "XTT cell proliferation assay", "assay_type": "cell-based, Mouse", "settings": "mouse GBM culture 41; 36 hours; mean of three experiments ± SD", "in_short": "as §1"}, "[21]": {"tested_on": "GBM culture GBM8", "experiment": "XTT cell proliferation assay", "assay_type": "cell-based, Human", "settings": "human GBM culture GBM8; 36 hours; mean of three experiments ± SD", "in_short": "as §1"}, "[22]": {"tested_on": "GBM culture GBM39", "experiment": "XTT cell proliferation assay", "assay_type": "cell-based, Human", "settings": "human GBM culture GBM39; 36 hours; mean of three experiments ± SD", "in_short": "as §1"}, "[23]": {"tested_on": "GBM culture 2736", "experiment": "XTT cell proliferation assay", "assay_type": "cell-based, Mouse", "settings": "mouse GBM culture 2736; 36 hours; mean of three experiments ± SD", "in_short": "as §1"}, "[24]": {"tested_on": "GBM culture 2414", "experiment": "XTT cell proliferation assay", "assay_type": "cell-based, Mouse", "settings": "mouse GBM culture 2414; 36 hours; mean of three experiments ± SD", "in_short": "as §1"}}}
{"smiles": "C=CCNC1=C2C[C@@H](C)C[C@H](OC)[C@H](O)[C@@H](C)/C=C(\\C)[C@H](OC(N)=O)[C@@H](OC)/C=C\\C=C(/C)C(=O)NC(=CC1=O)C2=O", "note": "[17-AAG, 17-allylamino-17-demethoxygeldanamycin, reference compound]", "values": [{"measurement": "IC50", "setting": "[1]", "value": "712 ± 54.4", "unit": "nM"}, {"measurement": "accumulation in mouse brain", "setting": "[2]; ip", "value": "rapidly declines to undetectable levels"}, {"measurement": "Brain concentration", "setting": "[2]; mouse", "value": 2.6, "unit": "ng/g"}, {"measurement": "IC50", "setting": "[3]", "value": "86.9 ± 2.3", "unit": "nM"}, {"measurement": "IC50", "setting": "[4]", "value": "531.7 ± 5", "unit": "nM"}, {"measurement": "IC50", "setting": "[5]", "value": "91.9 ± 1.4", "unit": "nM"}, {"measurement": "IC50", "setting": "[6]", "value": "110 ± 13.4", "unit": "nM"}, {"measurement": "IC50", "setting": "[7]", "value": "1100 ± 119", "unit": "nM"}, {"measurement": "IC50", "setting": "[8]", "value": "345 ± 75.5", "unit": "nM"}, {"measurement": "toxicity on exposure", "setting": "[9]", "value": "dose-limiting hepatotoxicity"}, {"measurement": "IC50", "setting": "[10]", "value": "329 ± 50.1", "unit": "nM"}, {"measurement": "IC50", "setting": "[11]", "value": "208 ± 9.6", "unit": "nM"}, {"measurement": "IC50", "setting": "[12]", "value": "91 ± 4.3", "unit": "nM"}, {"measurement": "IC50", "setting": "[13]", "value": "2580 ± 166", "unit": "nM"}, {"measurement": "IC50", "setting": "[14]", "value": "737 ± 72", "unit": "nM"}, {"measurement": "IC50", "setting": "[15]", "value": "211 ± 11", "unit": "nM"}, {"measurement": "IC50", "setting": "[16]", "value": "166 ± 24.9", "unit": "nM"}, {"measurement": "IC50", "setting": "[17]", "value": "4670 ± 148", "unit": "nM"}, {"measurement": "IC50", "setting": "[18]", "value": "626.2 ± 6", "unit": "nM"}, {"measurement": "IC50", "setting": "[19]", "value": "794 ± 28.7", "unit": "nM"}, {"measurement": "IC50", "setting": "[20]", "value": "100 ± 5", "unit": "nM"}, {"measurement": "IC50", "setting": "[21]", "value": "8010 ± 543", "unit": "nM"}, {"measurement": "IC50", "setting": "[22]", "value": "241.7 ± 1.2", "unit": "nM"}, {"measurement": "IC50", "setting": "[23]", "value": "381 ± 24.1", "unit": "nM"}, {"measurement": "IC50", "setting": "[24]", "value": "205 ± 13.1", "unit": "nM"}]}
